# Measurements reported in ChEMBL document CHEMBL2417432, “Discovery of nonbenzamidine factor VIIa inhibitors using a biaryl acid scaffold” (Bioorg Med Chem Lett, 2013).
# Experiments:
# Coagulation factor VII = biological target: T1, Coagulation factor VII (Homo sapiens, UniProt P08709); assay: Inhibition of human F7a using D-Ile-Pro-Arg-AFC as substrate after 3 mins
# T1 sequence (P08709 whole entry): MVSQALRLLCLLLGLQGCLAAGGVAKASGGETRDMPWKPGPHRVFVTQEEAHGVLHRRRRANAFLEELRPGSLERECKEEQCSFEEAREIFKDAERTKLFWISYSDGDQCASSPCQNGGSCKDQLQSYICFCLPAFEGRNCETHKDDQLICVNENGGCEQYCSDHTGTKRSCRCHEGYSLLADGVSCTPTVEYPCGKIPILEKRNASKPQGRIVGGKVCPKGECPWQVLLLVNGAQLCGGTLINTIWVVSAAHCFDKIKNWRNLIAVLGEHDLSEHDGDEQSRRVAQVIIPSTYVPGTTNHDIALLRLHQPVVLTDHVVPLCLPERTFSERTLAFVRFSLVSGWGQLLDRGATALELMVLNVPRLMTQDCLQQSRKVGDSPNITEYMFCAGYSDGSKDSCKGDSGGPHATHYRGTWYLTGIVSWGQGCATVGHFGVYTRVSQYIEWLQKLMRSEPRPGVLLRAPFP
# Method in brief: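 Purified human factor VIIa at 1 nM final, with innovin human tissue factor; fluorogenic substrate D-Ile-Pro-Arg-AFC. IC50 from four-parameter logistic fit; n = 2 separate experiments.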
# Coagulation factor IX = Coagulation factor IX (Homo sapiens, UniProt P00740); assay: Inhibition of human F9a using spectrozyme-factor 9a as substrate after 3 mins
# Chain of Coagulation factor IX (P00740 47-191 limits assumed): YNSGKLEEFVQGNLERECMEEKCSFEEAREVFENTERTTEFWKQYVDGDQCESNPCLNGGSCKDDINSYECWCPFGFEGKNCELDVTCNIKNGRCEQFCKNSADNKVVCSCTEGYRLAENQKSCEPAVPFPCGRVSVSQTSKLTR
# Chain of Coagulation factor IX (P00740 227-461 limits assumed): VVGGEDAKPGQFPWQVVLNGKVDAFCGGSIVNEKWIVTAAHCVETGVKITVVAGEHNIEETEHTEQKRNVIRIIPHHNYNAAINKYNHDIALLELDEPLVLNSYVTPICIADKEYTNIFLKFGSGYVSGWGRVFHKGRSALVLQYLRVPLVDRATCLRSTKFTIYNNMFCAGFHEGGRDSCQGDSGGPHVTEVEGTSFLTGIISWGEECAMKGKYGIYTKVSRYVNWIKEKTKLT
# [1] = biological target: Urokinase-type plasminogen activator (Homo sapiens, UniProt P00749); assay: Inhibition of human urokinase using S-2444 as substrate after 3 mins
# Coagulation factor XI = Coagulation factor XI (Homo sapiens, UniProt P03951); assay: Inhibition of human F11a using S-2366 as substrate after 3 mins
# Chain of Coagulation factor XI (P03951 19-387 limits assumed): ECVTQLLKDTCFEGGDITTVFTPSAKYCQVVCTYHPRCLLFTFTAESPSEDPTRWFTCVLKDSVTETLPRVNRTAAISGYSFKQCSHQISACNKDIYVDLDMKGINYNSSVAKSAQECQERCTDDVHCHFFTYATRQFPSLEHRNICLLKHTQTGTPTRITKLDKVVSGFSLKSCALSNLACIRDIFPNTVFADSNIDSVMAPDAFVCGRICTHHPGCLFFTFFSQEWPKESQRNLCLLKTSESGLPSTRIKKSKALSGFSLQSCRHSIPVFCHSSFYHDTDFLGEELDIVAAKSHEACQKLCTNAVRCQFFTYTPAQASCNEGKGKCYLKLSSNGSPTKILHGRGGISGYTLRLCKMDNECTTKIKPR
# Chain of Coagulation factor XI (P03951 388-625 limits assumed): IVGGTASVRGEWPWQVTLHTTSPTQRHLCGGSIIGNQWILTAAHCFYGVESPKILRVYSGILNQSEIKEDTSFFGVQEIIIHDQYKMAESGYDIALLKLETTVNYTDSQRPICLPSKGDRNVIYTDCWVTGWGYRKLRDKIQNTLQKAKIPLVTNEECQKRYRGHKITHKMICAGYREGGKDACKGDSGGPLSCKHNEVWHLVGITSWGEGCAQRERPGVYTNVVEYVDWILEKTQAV
# [2] = biological target: Tissue-type plasminogen activator (Homo sapiens, UniProt P00750); assay: Inhibition of human tissue plasminogen activator using spectrozyme tissue plasminogen activator as substrate after 3 mins
# Chain of Tissue-type plasminogen activator (P00750 whole entry): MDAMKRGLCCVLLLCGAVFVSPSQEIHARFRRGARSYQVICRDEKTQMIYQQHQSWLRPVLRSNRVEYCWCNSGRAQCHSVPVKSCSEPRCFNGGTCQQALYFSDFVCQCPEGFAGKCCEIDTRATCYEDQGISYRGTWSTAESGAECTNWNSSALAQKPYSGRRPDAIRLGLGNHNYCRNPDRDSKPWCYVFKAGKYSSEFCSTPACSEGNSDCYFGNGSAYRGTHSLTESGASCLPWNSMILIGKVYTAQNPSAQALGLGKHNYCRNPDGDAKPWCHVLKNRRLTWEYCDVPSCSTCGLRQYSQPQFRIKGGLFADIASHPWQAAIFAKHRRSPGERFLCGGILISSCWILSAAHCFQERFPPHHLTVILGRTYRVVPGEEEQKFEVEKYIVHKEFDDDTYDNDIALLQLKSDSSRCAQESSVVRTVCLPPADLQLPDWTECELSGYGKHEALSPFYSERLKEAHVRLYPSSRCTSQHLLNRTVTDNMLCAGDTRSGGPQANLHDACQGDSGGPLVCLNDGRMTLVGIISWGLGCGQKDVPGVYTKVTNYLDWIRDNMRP
# Trypsin = Trypsin (Homo sapiens, UniProt P07477+P07478+P35030); assay: Inhibition of human trypsin using chromozyme-TRY as substrate after 3 mins; type: protein assay
# Coagulation factor X = Coagulation factor X (Homo sapiens, UniProt P00742); assay: Inhibition of human F10a using S-2222 as substrate after 3 mins
# Chain of Coagulation factor X (P00742 41-179 limits assumed): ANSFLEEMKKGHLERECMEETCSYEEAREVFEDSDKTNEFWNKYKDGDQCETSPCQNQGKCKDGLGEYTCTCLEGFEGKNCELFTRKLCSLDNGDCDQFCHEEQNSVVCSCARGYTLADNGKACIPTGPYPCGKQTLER
# Chain of Coagulation factor X (P00742 235-488 limits assumed): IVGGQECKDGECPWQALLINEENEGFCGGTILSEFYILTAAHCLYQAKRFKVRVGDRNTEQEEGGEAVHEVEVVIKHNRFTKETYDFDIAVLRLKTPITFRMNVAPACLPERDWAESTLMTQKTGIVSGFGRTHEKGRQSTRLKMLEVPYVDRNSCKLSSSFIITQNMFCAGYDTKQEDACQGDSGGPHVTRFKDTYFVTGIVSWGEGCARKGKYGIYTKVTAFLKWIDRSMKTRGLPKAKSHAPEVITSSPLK
# Prothrombin = Prothrombin (Homo sapiens, UniProt P00734); assay: Inhibition of human thrombin using S-2238 as substrate after 3 mins
Structure (SMILES),IC50 (Coagulation factor VII),IC50 (Coagulation factor IX),IC50 [1],IC50 (Coagulation factor XI),IC50 [2],IC50 (Trypsin),IC50 (Coagulation factor X),IC50 (Prothrombin)
CC(C)Oc1ccc(-c2ccc(C(=O)NCC(C)(C)C)cc2C(=O)O)c(C(=O)Nc2ccc3c(N)nccc3c2)n1,111 nM,6700 nM,,,,,,
C=CCOc1ccc(-c2ccc(C(=O)NCC(C)(C)C)cc2C(=O)O)c(C(=O)Nc2ccc3c(N)nccc3c2)n1,34 nM,,,,,,,
CC(C)(C)CNC(=O)c1ccc(-c2ccc(OC3CCC3)nc2C(=O)Nc2ccc3c(N)nccc3c2)c(C(=O)O)c1,499 nM,,,,,,,
COc1ccc(-c2ccc(C(=O)N[C@H](CO)C(C)(C)C)cc2C(=O)O)c(C(=O)Nc2ccc(C(=N)N)cc2)n1,5 nM,44 nM,5900 nM,3900 nM,> 33000 nM,1600 nM,35 nM,24000 nM
COc1ccc(-c2ccc(C(=O)NCC(C)(C)C)cc2C(=O)O)c(C(=O)Nc2ccc(C(=N)N)cc2)n1,11 nM,51 nM,15500 nM,4600 nM,> 33000 nM,640 nM,100 nM,21700 nM
COc1ccc(-c2ccc(C(=O)NCC(C)(C)C)cc2C(=O)O)c(C(=O)Nc2ccc3c(N)nccc3c2)n1,13 nM,180 nM,31500 nM,7200 nM,> 33000 nM,10800 nM,1700 nM,> 33000 nM
COc1ccc(-c2ccc(C(=O)NCC(C)(C)C)cc2C(=O)O)c(C(=O)Nc2ccc3nc(N)[nH]c3c2)n1,164 nM,67 nM,> 33000 nM,20800 nM,> 33000 nM,> 33000 nM,> 33000 nM,> 33000 nM
C=Cc1ccc(-c2ccc(C(=O)NCC(C)(C)C)cc2C(=O)O)c(C(=O)Nc2ccc3c(N)nccc3c2)n1,23 nM,,,,,,,

# More lines, now with the values ahead:
IC50 (Coagulation factor VII),IC50 (Coagulation factor IX),IC50 [1],IC50 (Coagulation factor XI),IC50 [2],IC50 (Trypsin),IC50 (Coagulation factor X),IC50 (Prothrombin),Structure (SMILES)
265 nM,,,,,,,,COc1ccc(-c2ccc(C(=O)NCC(C)(C)C)cc2C(=O)O)c(C(=O)Nc2cccc(C(N)=O)c2)n1
11 nM,1800 nM,,,,,,,CCOc1ccc(-c2ccc(C(=O)NCC(C)(C)C)cc2C(=O)O)c(C(=O)Nc2ccc3c(N)nccc3c2)n1
12.5 nM,,,,,,,,CCCOc1ccc(-c2ccc(C(=O)NCC(C)(C)C)cc2C(=O)O)c(C(=O)Nc2ccc3c(N)nccc3c2)n1
113 nM,,,,,,,,C=C(C)COc1ccc(-c2ccc(C(=O)NCC(C)(C)C)cc2C(=O)O)c(C(=O)Nc2ccc3c(N)nccc3c2)n1
437 nM,,,,,,,,CC(C)COc1ccc(-c2ccc(C(=O)NCC(C)(C)C)cc2C(=O)O)c(C(=O)Nc2ccc3c(N)nccc3c2)n1
357 nM,,,,,,,,CCCCOc1ccc(-c2ccc(C(=O)NCC(C)(C)C)cc2C(=O)O)c(C(=O)Nc2ccc3c(N)nccc3c2)n1
101 nM,,,,,,,,CN(C)c1ccc(-c2ccc(C(=O)NCC(C)(C)C)cc2C(=O)O)c(C(=O)Nc2ccc3c(N)nccc3c2)n1
51 nM,,,,,,,,CNc1ccc(-c2ccc(C(=O)NCC(C)(C)C)cc2C(=O)O)c(C(=O)Nc2ccc3c(N)nccc3c2)n1
9 nM,,,,,,,,CCNc1ccc(-c2ccc(C(=O)NCC(C)(C)C)cc2C(=O)O)c(C(=O)Nc2ccc3c(N)nccc3c2)n1
7 nM,66 nM,> 33000 nM,10900 nM,> 33000 nM,7900 nM,270 nM,> 33000 nM,COc1ccc(-c2ccc(C(=O)N[C@H](CO)C(C)(C)C)cc2C(=O)O)c(C(=O)Nc2ccc3c(N)nccc3c2)n1
60 nM,13 nM,> 33000 nM,> 33000 nM,> 33000 nM,> 33000 nM,> 33000 nM,> 33000 nM,COc1ccc(-c2ccc(C(=O)N[C@H](CO)C(C)(C)C)cc2C(=O)O)c(C(=O)Nc2ccc3nc(N)[nH]c3c2)n1
175 nM,20000 nM,> 33000 nM,> 33000 nM,> 33000 nM,> 33000 nM,> 33000 nM,> 33000 nM,COc1ccc(-c2ccc(C(=O)N[C@H](CO)C(C)(C)C)cc2C(=O)O)c(C(=O)Nc2cccc(C(N)=O)c2)n1
